MEKK2 WT-MEK5 = raises or lowers MEK5 binding to wildtype human MEKK2 PB1 domain | bead flow cytometry, Alexa488-MEK5 binding to MEKK2 WT; actives lie on both sides | Q9Y2U5 | 290,000 tested, 1.1% active | binding response (% of control), % at 10 µM; in the data active = binding response below about 67% or above about 130%
Efflux pump inh = inhibitors of Candida antifungal efflux pumps expressed in yeast. 330,000 tested, 0.44% active. inhibition, % at 10 µM. S. cerevisiae Candida pump triplex, Nile Red efflux;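 active = plate passing quality check with inhibition over a set limit, or well fluorescence over plate mean plus 4 SD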;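 note: Nile Red retained in pooled yeast measured as flow cytometry median fluorescence; 0% = buffer negative control and 100% = Enniatin B positive control; higher means more Nile Red kept so more efflux inhibition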
MEKK3 PB1 HTS = MEKK3-MEK5 PB1 interaction, increase or decrease. binding response (% of control), % at 10 µM. bead-based flow cytometry, Alexa488-MEK5 binding to MEKK3; actives lie on both sides; 0 = blocked by unlabeled MEK5, 100 = vehicle. Q99759. 290,000 tested, 1.4% active;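 active = binding response more than 3 SD above or below the average of its plate-row segment, actives on both sides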;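 note: Alexa488 bead fluorescence after subtracting the streptavidin-only scavenger bead signal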
MEKK2 mut-MEK5 = signal of MEK5 binding to mutant human MEKK2 PB1 domain. 290,000 tested, 0.35% active. percent response, % at 10 µM. bead flow cytometry, Alexa488-MEK5 binding to MEKK2 mutant; in the data active = percent response above about 24%, passing the limit was not always enough
ABCG2 block = human ABCG2 inhibition, ABCB1 as counter-screen. inhibition, % at 6.6 µM. IgMXP3 cells, JC-1 efflux, flow cytometry. 190,000 tested, 0.1% active;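 active = inhibition above 80%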;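 note: 0% = DMSO and 100% = nicardipine control wells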
Target sequence (Q9UNQ0 whole entry, looked up): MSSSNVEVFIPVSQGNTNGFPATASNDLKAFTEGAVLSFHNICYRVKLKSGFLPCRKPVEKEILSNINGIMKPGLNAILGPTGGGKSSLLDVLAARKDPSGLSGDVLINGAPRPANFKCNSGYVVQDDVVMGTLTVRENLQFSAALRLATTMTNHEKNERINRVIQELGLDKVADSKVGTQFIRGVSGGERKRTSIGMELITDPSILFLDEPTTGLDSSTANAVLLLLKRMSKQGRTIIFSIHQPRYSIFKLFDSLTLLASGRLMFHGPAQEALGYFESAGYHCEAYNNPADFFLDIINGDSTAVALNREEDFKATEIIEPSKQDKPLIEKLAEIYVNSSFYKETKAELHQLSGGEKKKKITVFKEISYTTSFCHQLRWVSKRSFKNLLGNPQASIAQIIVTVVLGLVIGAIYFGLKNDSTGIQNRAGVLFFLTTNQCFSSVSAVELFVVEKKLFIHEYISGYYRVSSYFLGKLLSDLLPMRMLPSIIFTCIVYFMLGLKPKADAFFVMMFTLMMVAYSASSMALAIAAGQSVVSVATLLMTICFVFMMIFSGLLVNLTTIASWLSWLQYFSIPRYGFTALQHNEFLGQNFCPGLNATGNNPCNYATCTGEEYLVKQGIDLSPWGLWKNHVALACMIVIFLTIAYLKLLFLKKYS
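Test system: ABCG2 IgMXP3 and barcoded ABCB1 CCRF-Adr cell mix; Schedule: cells with compound and JC-1, 10 min at 25 °C, rotating, no wash; Technique: flow cytometry of retained JC-1 fluorescence; Measure: % inhibition of efflux relative to nicardipine and DMSO; Controls: nicardipine high and DMSO low controls.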
ABCB1 block = human ABCB1 inhibition, ABCG2 as counter-screen; P08183; 190,000 tested, 0.067% active; inhibition, % at 6.6 µM; CCRF-Adr cells, JC-1 efflux, flow cytometry; in the data active = inhibition above about 40%;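 note: 0% = vehicle and 100% = reference inhibitor; higher value means more JC-1 retained so stronger ABCB1 efflux block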
Starred values were filed as active, the others as inactive; / = no result given; [ ] = dose if it differs, or a comment. The list is not random: actives were taken first. Their share in the collection is about 2.5%.

SMILES | MEKK2 WT-MEK5 | Efflux pump inh | MEKK3 PB1 HTS | MEKK2 mut-MEK5 | ABCG2 block | ABCB1 block
Nc1cc(=O)[nH]c(SCC(=O)NNC(=O)Cc2ccccc2)n1 | 102 | 0 | 102 | 0 | 4 | 4
Cc1ccc(S(=O)(=O)N2CCN(C(=O)Cn3nc(C)c([N+](=O)[O-])c3C)CC2)cc1 | / | 0 | / | / | / | /
CCOc1ccc(CSCCNC(=S)Nc2ccccc2)cc1 | 106 | 0 | 128* | 0 | 13 | 1
CCOC(=O)c1cnc(SC)nc1Oc1cccc(NC(=O)c2cccc(Cl)c2Cl)c1 | 102 | 0 | 107 | 6 | 2 | 1
CC1(C)Cc2c(sc(NC(=O)COc3ccc(Cl)cc3)c2C#N)C(C)(C)N1 | 104 | 1.6* | 99 | 1 | / | /
Cc1c(C)n(C)c2ccc(C(=O)NCCCN3CCCCC3)cc12 | 154* | 0 | 102 | 25* | / | /
COc1ccccc1C(=O)Nc1ccnn1C1CCN(Cc2cn(C)c3ccccc23)CC1 | 116 | 0 | 102 | 11 | / | /
CC1CCN(c2nc3nonc3nc2N2CCC(C)CC2)CC1 | 97 | 0 | 85 | -5 | -1 | 0
N#C/C(C(=O)c1ccccc1)=C1/SC=C(N)N1c1ccccc1 | 4.0*[inhibitor] | / | 2.0*[inhibitor] | -30 | -5 | 0
CC(=O)c1ccc(S(=O)(=O)Oc2ccc(-c3ccc(C(=O)O)cc3)cc2)cc1 | 97 | 0 | 96 | -3 | / | /
Cc1ccc(C(C)C)cc1NC(=O)Nc1ccc([N+](=O)[O-])cc1 | 157* | 0 | 112 | 25* | / | /
CC(N=c1ccccn1C(=O)Nc1ccc(Cl)cc1)c1ccco1 (stereo not drawn) | 96 | 0 | 99 | -5 | 3 | 0
CCCN(CCC)CCCNC(=S)Nc1ccc2nc(N3CCCC3)cc(C)c2c1 | 156* | 0 | 106 | 43 | 1 | 0
CC(=O)/C(N)=N/Nc1cccc(Cl)c1 | 16* | 0 | 96 | 9 | -2 | 0
CC1CCCN(CCOCCOc2ccc(Cl)cc2Br)C1 (stereo not drawn) | 120 | 0 | 87 | 7 | 1 | 0
COc1cccc2c1C(=O)c1c(O)c3c(c(O)c1C2=O)C[C@@](O)(C(=O)CO)C[C@@H]3O[C@H]1C[C@H](N)[C@@H](O)[C@H](C)O1 | 7.0* | 0 | 99 | 11 | / | /
CCOC(=O)N1CCN(S(=O)(=O)c2ccc(C(=O)Nc3nnc(CSC)o3)cc2)CC1 | 98 | 0 | 101 | 2 | 0 | 0
O=C(NCCc1ccccc1)c1ccco1 | 109 | 0 | 111 | 6 | 0 | 1
COc1ccccc1C1CC(c2ccco2)=NN1S(C)(=O)=O (stereo not drawn) | 29* | 0 | 97 | 17 | 0 | 0
COc1ccc(CC(=O)Nc2ccc(N3CCCC3)c(C)c2)cc1 | 33*[inhibitor] | 0 | 98 | -4 | / | /
OC(c1cc(-c2ccc(Cl)cc2)nc2ccccc12)C1CCCCN1 (stereo not drawn) | 155* | 0 | 115 | 59* | / | /
CCC1CCCCN1CCCNC(=O)c1ccc2c(c1)N(Cc1ccc(F)cc1)C(=O)c1ccccc1S2=O (stereo not drawn) | 147* | 0 | 107 | 10 | / | /
O=C(NC(=S)Nc1ccc(N2CCOCC2)cc1)c1cccc(Cl)c1Cl | 101 | 0 | 103 | -4 | / | /
CN(C)CCCN(C(=O)c1ccc(S(=O)(=O)N2CCc3ccccc32)cc1)c1nc2ccc(Cl)cc2s1 | 181* | 0 | 107 | 33* | / | /
CCN1CCN(CCNC(=O)c2ccc3c(c2)N(Cc2ccc(F)cc2)C(=O)/C(=C/c2ccccc2)S3)CC1 | 278* | 0 | 118 | 117* | 4 | 3
SMILES | MEKK2 WT-MEK5 | Efflux pump inh | MEKK3 PB1 HTS | MEKK2 mut-MEK5 | ABCG2 block | ABCB1 block
COC(=O)c1c(C(=O)OC)c(-c2ccc(OC)cc2)n2c1CS(=O)(=O)C2 | 99 | 0 | 102 | 6 | / | /
CC(=O)NCC(=O)OC(C)C(=O)Nc1ccc(C(C)=O)cc1 (stereo not drawn) | 98 | 0 | 101 | -3 | 1 | 0
CCc1cc(C(=O)N2CCCC(Nc3ccc(F)c(F)c3)C2)n(C)n1 (stereo not drawn) | 101 | 0 | 102 | 7 | / | /
COCCCNCC(O)COc1ccccc1F (stereo not drawn) | 10* | 0 | 99 | 37 | -1 | 0
CN1CCN(CCCN2c3ccccc3Sc3ccc(S(=O)(=O)N(C)C)cc32)CC1 | / | 0 | / | / | / | /
O=C(CSc1nnc(-c2ccccc2F)o1)N1CCNC1=O | / | 0 | / | / | / | /
O=C(Cc1cnc2ncnn2c1)N1CCc2c([nH]c3ccccc23)C1c1ccccc1F (stereo not drawn) | 91 | 0 | 104 | -7 | 4 | 1
Cc1ccc2nc(-c3ccc(NC(=S)NC(=O)C(C)C)cc3)sc2c1 | 80 | 0 | 82 | -7 | 1 | 0
Cc1cc(C)c(OCC(=O)N2CC=C(c3ccccc3)CC2)c(C)c1 | 104 | 0 | 100 | 2 | / | /
CCN(CC)c1ccc(C=Nc2cc(C)ccc2C)c(O)c1 | 75 | 0 | 89 | -3 | -1 | 0
CC(C)Oc1ccc(-c2nn(-c3ccccc3)cc2/C=c2\sc3ncnn3c2=O)cc1 | / | 0.9* | / | / | 0 | 0
CCOC(=O)N1CCN(S(=O)(=O)c2c(C)nc3scc(C)n3c2=O)CC1 | 102 | 1 | 96 | -5 | / | /
COCCNC(=S)NN=C1CCC(c2ccccc2)CC1 (stereo not drawn) | 95 | 0 | 100 | -4 | 0 | 0
CCOCCCNS(=O)(=O)c1cc(Br)cc2c1N(C(=O)C1CC1)CC2 | 105 | 0 | 102 | 2 | 5 | 1
CN(C)CCNc1ncnc2oc(-c3ccccc3)c(-c3ccccc3)c12 | 122 | 0 | 109 | 17 | / | /
Cc1ccc2c(c1)c1c(n2CC(O)CN2CCOCC2)CCCC1 (stereo not drawn) | 19* | 0 | 102 | 20 | / | /
CC(C)(CNC(=O)c1ccccc1NS(C)(=O)=O)N1CCCCC1 | 93 | 0 | 100 | -3 | / | /
CC(C)n1cc(CN2CCCC(C(=O)Nc3cccc(-c4cc5ccccc5[nH]4)c3)C2)cn1 (stereo not drawn) | 180* | 0 | 104 | 22 | / | /
CCc1ccc(NC(=O)c2cccc(C(=O)Nc3ccc(CC)cc3)n2)cc1 | -9.0*[inhibitor] | 0 | 0.0*[inhibitor] | -28 | / | /
CCC1CCCCN1CCCNC(=O)c1ccc2c(c1)c(C)c(C)n2C (stereo not drawn) | 158* | 0 | 99 | 21 | / | /
CC1CCN(CCCNC(=O)c2cc3c(Cl)nc4ccccc4c3s2)CC1 | 154* | 0 | 105 | 26 | 15 | 4
CC(=O)c1nc(N2C(=O)CC(Cc3ccccc3)C2=O)sc1C (stereo not drawn) | 104 | 0 | 125 | 0 | 0 | 0
CCOC(=O)c1nc2cc3n(c(C)c-2c1C)C(C)C(C)=C3C (stereo not drawn) | 130 | 0 | 127* | 21 | 2 | 0
C/C(=N/Nc1ncc(Br)cn1)c1ccc(Br)cc1 | -2.0* | 0 | 103 | -3 | / | /
